Bioassay records deposited in PubChem BioAssay by several laboratories.
A selection: hits, their analogues and other compounds. The true share with any hit is near 3.5%.
FLuc inhib CS: firefly luciferase enzyme inhibitors, primary screen, artefact control for luciferase-based inhibitor screens, biochemical, luminescence, ATPLite; 10 min; inhibition, % at 10 µM; 200,000 compounds, 1.5% hits;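 active means inhibition above about 50% when tested at 10 µM, limit read from the data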
Target sequence (P08659 whole entry, looked up): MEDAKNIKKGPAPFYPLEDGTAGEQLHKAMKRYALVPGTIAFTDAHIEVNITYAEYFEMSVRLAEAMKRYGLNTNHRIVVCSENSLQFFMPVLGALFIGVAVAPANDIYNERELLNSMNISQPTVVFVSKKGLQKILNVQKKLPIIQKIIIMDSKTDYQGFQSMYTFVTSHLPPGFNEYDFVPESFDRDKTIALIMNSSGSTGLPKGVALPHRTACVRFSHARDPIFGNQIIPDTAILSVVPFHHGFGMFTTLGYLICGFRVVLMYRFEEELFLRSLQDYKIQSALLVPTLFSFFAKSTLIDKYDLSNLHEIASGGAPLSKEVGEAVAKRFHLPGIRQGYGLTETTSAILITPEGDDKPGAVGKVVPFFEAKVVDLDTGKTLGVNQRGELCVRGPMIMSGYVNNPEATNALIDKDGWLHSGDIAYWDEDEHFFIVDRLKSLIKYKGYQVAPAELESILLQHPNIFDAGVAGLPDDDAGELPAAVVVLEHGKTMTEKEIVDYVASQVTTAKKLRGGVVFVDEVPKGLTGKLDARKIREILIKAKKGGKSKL
STAT1 act: STAT1 signaling activators, primary screen, cell-based, HTS, luciferase reporter. NIH 3T3 STAT1-luciferase reporter, IFN-gamma, luminescence; 100% = IFN-gamma alone, no compound. 200,000 compounds, 2.6% hits. AID 932, 2007. activation (% of control), % at 5.5 µM;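 active means activation above the screen-wide mean activation plus 3 SD, cut at about 130% in these data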;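 further: raw ratio to IFN-gamma control signal so 100% means no change and 0% no light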
Pf gametocyte: late stage P. falciparum gametocyte viability inhibitors, primary screen, ATP luminescence, HTS; P. falciparum stage V gametocytes, 24 h; inhibition, % at 10.9 µM; 150,000 compounds, 0.065% hits;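 active means inhibition above the mean plus 3 SD of compounds within the control limits, set per campaign, cut at about 38% in these data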;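 further: 0% = DMSO wells and 100% = medium only without gametocytes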
NF-kB neuron act: activators of NF-kB expression in neurons, primary screen, cell-based, HTS. 190,000 compounds, 1.6% hits. AID 1239, 2008. fold change at 12.5 µM. human neuronal cells, NF-kB reporter expression; active compounds read high; in the data active means fold change above about 3.3
APP 5'UTR act: activators of APP 5'UTR luciferase reporter, primary screen, SH-SY5Y cells. SH-SY5Y APP 5'UTR luciferase reporter, luminescence; zero percent = DMSO vehicle wells. activation, % at 2 µM. 190,000 compounds, 1% hits;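 active means activation above a set limit, based on mean plus 3 SD of controls, cut at about 140% in these data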
FLuc act counter: FLuc activators, initial screening, artefact control for FLuc-dependent activation tests, biochemical, ATPlite luminescence; Luciferin 4-monooxygenase (Photinus pyralis), P08659; ATPlite luciferase biochemical, 10 min; 0 = ATP-free wells, 1 = DMSO control; activation factor at 10 µM; 200,000 tested, under 10 active;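 active means luciferase activation factor, scaled between plate controls, of at least 2 with compound at 10 µM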
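System: luciferase plus luciferin reagent, cell-free; medium: PBS as buffer for the ATP substrate; dosing: test compounds dosed from 2 mM stocks in 100% DMSO; timing: 10 min post-reagent at room temperature; measured by: luminescence measurement of luciferase light output; evaluation: luciferase activation, seen as luminescence increase over controls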
STAT1 activ conf: STAT1 signaling activators, confirmation, cell-based, HTS, luciferase reporter; shares compounds with STAT1 act; NIH 3T3 STAT1-luciferase reporter, IFN-gamma potentiation, luminescence; 100% = IFN-gamma EC80 alone, no compound; activation (% of control), % at 5.7 µM; 1,200 compounds, 97% hits; AID 1262, 2008;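 active means activation above a set limit carried over from the earlier primary STAT1 screen, cut at about 140% in these data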;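 further: simple ratio to median IFN-gamma plus DMSO wells so 0% means no light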
NFkB act STAT1ct: NF-kB reporter activators, TNF-alpha stimulated, counter-screen for STAT1 activator project, cell-based, HEK293T, luciferase luminescence; activation (% of control), % at 5.7 µM; 1,200 compounds, 43% hits; shares compounds with STAT1 act; 100% = TNF-alpha with vehicle only; AID 1306, 2008;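 active means activation above the mean of solvent-only control wells plus 3 SD, set per campaign, cut at about 130% in these data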;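 further: TNF-alpha given at a submaximal dose yielding about 80% of full reporter signal; values are well signal over median control so 100% means no change and 0% no light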
STAT3 act STAT1c: STAT3 reporter activation by STAT1 hits, confirmation, counter-screen for STAT1 activator project, U3A cells, luciferase, luminescence. 1,200 compounds, 46% hits. IL-6; cells lack STAT1; 100 = IL-6 alone, no compound effect. shares compounds with STAT1 act. activation (% of control), % at 5.7 µM;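 active means activation above the solvent-only control well mean plus 3 SD, set per plate batch, cut at about 110% in these data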;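 further: 0% = no luminescence and 100% = median IL-6 plus DMSO wells; higher means more STAT3 reporter activation so hits are non-selective activators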
Numbers without * were called inactive.

Cc1ccc(C(=O)COC(=O)c2cc(=O)[nH]c3ccccc23)cc1C was read as FLuc inhib CS 55.2*, STAT1 act 163.1*, Pf gametocyte 10.1, NF-kB neuron act 2.64, APP 5'UTR act -20.6, FLuc act counter 0.4, STAT1 activ conf 203.2*, NFkB act STAT1ct 135.5* and STAT3 act STAT1c 121.0*.
CCOC(=O)CSc1nc2cc3c(cc2cc1C#N)OCO3 was read as FLuc inhib CS -7.3, STAT1 act 155.3*, NF-kB neuron act 4.08*, APP 5'UTR act 111.8, FLuc act counter 1.1, STAT1 activ conf 222.7*, NFkB act STAT1ct 143.5* and STAT3 act STAT1c 115.4*.
Screening O=C(Nc1ccc(N2CCCC2)c(Cl)c1)c1ccc([N+](=O)[O-])o1 returned FLuc inhib CS 29.0, STAT1 act 158.9*, Pf gametocyte 2.2, NF-kB neuron act 4.27*, APP 5'UTR act -78.5, FLuc act counter 0.7, STAT1 activ conf 97.8, NFkB act STAT1ct 133.5* and STAT3 act STAT1c 103.5.
Screening CCOc1ccc2nc(NC(=O)Nc3ccccc3)sc2c1 returned FLuc inhib CS 13.3, STAT1 act 154.9*, NF-kB neuron act 2.46, APP 5'UTR act 147.8*, FLuc act counter 0.9, STAT1 activ conf 224.0*, NFkB act STAT1ct 138.6* and STAT3 act STAT1c 114.6*.
Screening Cc1ccc(Cc2nc(-c3ccncc3)no2)cc1 returned FLuc inhib CS -4.6, STAT1 act 102.7, Pf gametocyte 9.4, NF-kB neuron act 1.29, APP 5'UTR act -21.6 and FLuc act counter 1.
For O=C1c2sc3nc4ccccc4n3c2C(=O)N1c1ccccc1Cl the results were FLuc inhib CS 2.3, STAT1 act 108.2, NF-kB neuron act 1.37, APP 5'UTR act -2.3 and FLuc act counter 1.
Screening Cc1ccc(NC(=O)c2noc3c2CCCCC3)cc1C returned FLuc inhib CS 15.9, STAT1 act 198.2*, Pf gametocyte -0.1, NF-kB neuron act 4.86*, APP 5'UTR act 237.3*, FLuc act counter 0.8, STAT1 activ conf 270.7*, NFkB act STAT1ct 122.2 and STAT3 act STAT1c 96.3.
Screening Cc1ccc(N=Cc2nc(-c3ccc(C)cc3)oc2O)cc1 returned FLuc inhib CS 6.7, STAT1 act 98.9, NF-kB neuron act 1.4, APP 5'UTR act -6.0 and FLuc act counter 0.9.
For O=C(NC1CCCC1)c1cc(-c2cccs2)on1 the results were FLuc inhib CS 27.7, STAT1 act 172.9*, NF-kB neuron act 9.67*, APP 5'UTR act 121.2, FLuc act counter 0.7, STAT1 activ conf 204.9*, NFkB act STAT1ct 147.1* and STAT3 act STAT1c 114.6*.
CN1C(=O)CC(N2CCN(Cc3ccc(Cl)cc3)CC2)C1=O (stereo unspecified) was read as FLuc inhib CS 1.7, STAT1 act 101.3, NF-kB neuron act 1.18, APP 5'UTR act -19.9 and FLuc act counter 1.
For Cc1cc(C(=O)NCCC2=CCCCC2)c(C)o1 the results were FLuc inhib CS 16.1, STAT1 act 155.1*, NF-kB neuron act 2.28, APP 5'UTR act 136.5*, FLuc act counter 0.8, STAT1 activ conf 181.4*, NFkB act STAT1ct 119.8 and STAT3 act STAT1c 110.1.
C=CCC[C@@H](Cc1ccc(F)cc1)C(=O)OC[C@H](C)NC(=O)[C@@H](CC=C)CC(=O)N[C@@H](CO)Cc1ccccc1 was read as Pf gametocyte -15.4.
`Cc1ccc(N=Cc2sc(O)c3ccccc23)cc1` gave FLuc inhib CS -2.6, STAT1 act 202.3*, Pf gametocyte -8.5, NF-kB neuron act 13.1*, APP 5'UTR act 192.8*, FLuc act counter 1, STAT1 activ conf 322.8*, NFkB act STAT1ct 153.2* and STAT3 act STAT1c 121.3*.
Screening N#Cc1cccc(NC(=O)Nc2cccs2)c1 returned FLuc inhib CS 14.1, STAT1 act 93.5, NF-kB neuron act 1.06, APP 5'UTR act -13.8 and FLuc act counter 0.9.
O=C(CCc1nnc(C2CCCCC2)o1)N1CCN(c2ccccc2F)CC1 was read as FLuc inhib CS 2.0, STAT1 act 163.4*, Pf gametocyte -9.3, NF-kB neuron act 2.63, APP 5'UTR act 84.5, FLuc act counter 1, STAT1 activ conf 172.1*, NFkB act STAT1ct 136.6* and STAT3 act STAT1c 117.0*.
For NC(=O)c1ccccc1NC(=O)/C=C/C(=O)O the results were FLuc inhib CS -6.9, STAT1 act 96.7, NF-kB neuron act 2.67, APP 5'UTR act 13.6 and FLuc act counter 1.1.
Cc1cc(NC(=O)Nc2ccccc2F)ccc1Br was read as FLuc inhib CS 29.0, STAT1 act 181.1*, Pf gametocyte -6.0, NF-kB neuron act 6.66*, APP 5'UTR act 212.7*, FLuc act counter 0.7, STAT1 activ conf 231.8*, NFkB act STAT1ct 141.1* and STAT3 act STAT1c 111.6*.
For COc1ccc(-c2nnc(SCC(C)C)o2)cc1 the results were Pf gametocyte -1.0.
`Cc1ccc(-c2cc(N)n(-c3ccc(F)cc3)n2)cc1` gave FLuc inhib CS 33.5, STAT1 act 155.3*, Pf gametocyte 4.9, NF-kB neuron act 2.85, APP 5'UTR act 70.1, FLuc act counter 0.7, STAT1 activ conf 141.5*, NFkB act STAT1ct 113.1 and STAT3 act STAT1c 97.5.
Oc1[nH]c2ccccc2c1C=Nc1ccc2c(c1)OCCO2 was read as FLuc inhib CS 76.5*, STAT1 act 186.7*, Pf gametocyte 15.2, NF-kB neuron act 4.38*, APP 5'UTR act 182.8*, FLuc act counter 0.2, STAT1 activ conf 345.7*, NFkB act STAT1ct 136.6* and STAT3 act STAT1c 106.3.
`CN1CCN(c2ccc(NC(=O)CSc3ccccc3)cc2F)CC1` gave FLuc inhib CS 10.1, STAT1 act 158.2*, Pf gametocyte 3.6, NF-kB neuron act 1.05, APP 5'UTR act 175.3*, FLuc act counter 0.9, STAT1 activ conf 182.7*, NFkB act STAT1ct 125.7 and STAT3 act STAT1c 127.7*.
Screening COc1ccccc1NC(=O)c1ccccc1Oc1ccccc1 returned Pf gametocyte -20.1.
